bIAP inh – intestinal alkaline phosphatase (bovine) inhibition. purified bovine IAP, CDP-star luminescence, 30 min. inhibition, % at 20 µM. 190,000 tested, under 10 active. AID 1019;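 active = over 50% inhibition of intestinal alkaline phosphatase at 20 µM in the single-dose screen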
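Incubation: 30 min reaction at room temperature / Material: purified bovine intestinal alkaline phosphatase (IAP) enzyme / Input: enzyme at 1/65,000,000 dilution / Dosing: 20 µM single dose / Signal: CDP-star luminescence signal / Reagent: CDP-star chemiluminescent phosphatase substrate, 30 µM final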
bIAP activator – intestinal alkaline phosphatase (bovine) activation | activation factor at 20 µM | 200,000 compounds, 0.17% hits | AID 1016 | purified bovine IAP, CDP-star luminescence, 30 min; active compounds read high; fold of DMSO-control signal, blank-subtracted;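 active = activation factor of 2 or more at 20 µM, a signal rise over negative controls twice the positive control's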
mIAP activ – increases mouse intestinal alkaline phosphatase activity | muIAP, CDP-Star luminescence, 30 min; active compounds read high; 1 = vehicle-only enzyme signal, 0 = enzyme-free wells | activation factor at 10 µM | 330,000 compounds, 0.24% hits;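 active = activation factor of at least 2 at 20 µM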
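System: mouse IAP enzyme. Reagent: CDP-Star chemiluminescent phosphatase substrate. Benchmarks: DMSO wells, no-enzyme wells. Times: 30 min enzyme-substrate-compound incubation at room temperature. Detection: luminescence from enzymatic CDP-Star hydrolysis. Doses: test compounds delivered from DMSO solution.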
hIAP act – human IAP activation; 330,000 compounds, 0.16% hits; purified human IAP, CDP-Star luminescence, 30 min; active compounds read high; 1 = vehicle-only enzyme, 0 = enzyme-free background; P09923; activation factor at 10 µM;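 active = activation factor of the enzyme at least 2-fold when tested at 20 µM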
Target sequence (P09923 whole entry, looked up): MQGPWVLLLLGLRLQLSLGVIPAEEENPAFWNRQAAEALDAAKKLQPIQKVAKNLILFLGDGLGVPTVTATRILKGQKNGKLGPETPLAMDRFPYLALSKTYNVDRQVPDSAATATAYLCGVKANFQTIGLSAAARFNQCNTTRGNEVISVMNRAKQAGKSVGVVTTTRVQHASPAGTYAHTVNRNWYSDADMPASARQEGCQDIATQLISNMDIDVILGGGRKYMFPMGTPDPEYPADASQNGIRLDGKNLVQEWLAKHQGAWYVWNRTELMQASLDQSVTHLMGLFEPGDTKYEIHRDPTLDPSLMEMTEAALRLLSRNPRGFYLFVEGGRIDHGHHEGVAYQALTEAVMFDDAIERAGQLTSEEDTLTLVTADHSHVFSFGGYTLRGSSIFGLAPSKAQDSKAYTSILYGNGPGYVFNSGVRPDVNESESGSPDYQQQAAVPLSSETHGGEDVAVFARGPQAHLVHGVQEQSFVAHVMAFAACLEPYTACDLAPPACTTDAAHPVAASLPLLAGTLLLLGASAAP
mIAP block – blocks mouse intestinal alkaline phosphatase; purified mouse IAP, CDP-Star luminescence, 30 min; inhibition, % at 10 µM; 330,000 compounds, 0.2% hits;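 active = inhibition of at least 40% at 10 µM in the primary screen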
hIAP block – human IAP inhibition. P09923. purified IAP, CDP-Star luminescence, 30 min. 330,000 compounds, 0.12% hits. inhibition, % at 10 µM;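 active = inhibition reaching a set limit with compound at 10 µM in the primary screen, cut at about 35% in these data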
Large screens that a line does not name were inactive. A selection: hits, their analogues and other compounds. The true share with any hit is near 0.77%.

CC1(C)SC(=S)N(NC(=O)Nc2cccc3ccccc23)C1N(O)C(=O)Nc1ccccc1 (stereo not drawn)	none
O=C(/C=C/c1ccco1)N(c1ccccn1)c1ccccn1	mIAP block 45
CCCCCC(=O)N/N=C/c1ccc([N+](=O)[O-])o1	none
Cc1cc(C)cc(NC(=S)NCCN(C2CCCCC2)C2CCCC2)c1	mIAP activ 2.1 (no result: bIAP inh)
COC(=O)CN=Cc1c(O)n(-c2ccc(Cl)cn2)c(=O)c2ccccc12	none
O=C(COC(=O)c1cc(=O)[nH]c2ccccc12)NC(=O)c1ccccc1	none (no result: bIAP inh, bIAP activator)
CC1CCN(S(=O)(=O)c2ccc3c(c2)CCN3C(=O)C2CCC2)CC1	none (no result: bIAP inh, bIAP activator)
CCOc1ccc(N(CC(=O)Nc2ccc(C)c(C)c2)S(=O)(=O)c2c(C)noc2C)cc1	mIAP activ 2.08
O=C(N/N=C\c1ccc([N+](=O)[O-])o1)c1cncc(Br)c1	none (no result: bIAP inh, bIAP activator)
COc1ccccc1NC(=S)NCCC(c1ccccc1)c1ccccc1	mIAP activ 2.1
O=C(Nc1ccccc1-c1ccccc1)NC1CC2CCCC(C1)N2CCc1ccccc1 (stereo not drawn)	mIAP activ 2.3
O=C(NCCc1cccc(Cl)c1)c1cc2ccccc2oc1=O	mIAP block 41 (no result: bIAP inh, bIAP activator)
O=[N+]([O-])c1ccc(N2CCN(c3ccccc3Cl)CC2)cn1	none (no result: bIAP inh, bIAP activator)
Cc1ccc(NC(=S)NCc2ccc(F)cc2)cc1	none (no result: bIAP inh, bIAP activator)
Cc1cc(C)cc(NC(=O)CCc2ccc(C)o2)c1	none (no result: bIAP inh, bIAP activator)
N#Cc1ccc(NC(=O)Nc2ccc(Oc3ccc(NC(=O)Nc4ccc(C#N)cc4)cc3)cc2)cc1	mIAP activ 2.4 (no result: bIAP inh, bIAP activator)
COc1cc(NC(=O)CSCc2cnn(-c3ccccc3)c2-n2cccc2)cc(OC)c1	bIAP activator 4.1
COc1ccc(NC(=O)CN(c2cc(C)cc(C)c2)S(=O)(=O)c2c(C)noc2C)cc1OC	mIAP activ 2.1
CC(C)CNS(=O)(=O)c1ccc(NC(=O)Cn2nc(-c3ccc(F)cc3)ccc2=O)cc1	hIAP act 2.8
Cc1ccc(NC(=S)NCCC2=CCCCC2)cc1	none
CCCc1cc(=O)oc2cc(C)cc(OCC(=O)Nc3ccc(CN4CCOCC4)cc3)c12	none (no result: bIAP inh, bIAP activator)
Cc1ccc(NC(=S)NC2CCCCC2)cc1S(=O)(=O)N(C)C	mIAP activ 2.4
CCOc1cc(/C=N/Nc2cccc(C(=O)O)c2)ccc1OCC(=O)N1CCCCC1	none
COc1cc(/C=c2\s/c(=C(/C#N)C(=O)N3CCCC3)n(-c3ccccc3)c2=O)ccc1O	mIAP block 42 (no result: bIAP inh)
Cc1ccc(C)c(C(C)NC(=S)NCc2ccc(F)cc2)c1 (stereo not drawn)	mIAP activ 2.2 (no result: bIAP inh, bIAP activator)
O=C(CCN1CCCC1=O)NC1CCCc2c1cnn2-c1ccc(F)cc1F (stereo not drawn)	none (no result: bIAP inh, bIAP activator)
CCN(CC(=O)NC(C)C)C(=O)[C@@H](NC(=O)c1ccco1)C(C)C	none
Cc1ccccc1-c1ccc(C(=O)Nc2cccc(F)c2)o1	bIAP activator 3.5
O=C(CSc1nc2c(c(=O)n1-c1ccccc1)SCC2)N1CCN(c2ccccc2)CC1	none
CC(C)(C)CC(C)(C)NC(=S)Nc1ccc(S(=O)(=O)N2CCOCC2)cc1	mIAP activ 2.2
Fc1cccc(NC(=S)NCc2ccccc2Cl)c1	mIAP activ 3.03 (no result: bIAP inh, bIAP activator)
CCOC(=O)N1CCN(C(=O)CSc2nc(=O)n3ccccc3n2)CC1	none (no result: bIAP inh, bIAP activator)
COc1ccc(S(=O)(=O)N2CCCCC2)cc1NC(=O)c1ccc(CS(C)(=O)=O)cc1	none (no result: bIAP inh, bIAP activator)
O=C(NCc1ccc(F)cc1)C1CCN(S(=O)(=O)c2ccc3c(c2)OCCCO3)CC1	none
N/C(=N\OC(=O)c1ccc([N+](=O)[O-])cc1)c1cccnc1	none
Cc1ccc(NC(=O)Nc2cccc3ccccc23)cc1	none (no result: bIAP inh, bIAP activator)
C[C@H](CO)N1C[C@H](C)[C@@H](CN(C)C(=O)NC2CCCCC2)Oc2ccc(NC(=O)NC3CCCCC3)cc2C1=O	none (no result: bIAP inh, bIAP activator)
CCn1ccnc1CNCc1cn(-c2cc(C)ccc2C)nc1-c1ccccc1	bIAP activator 2.7
NC1=NC2(CCCCC2)N=C(Nc2ccc(F)cc2F)N1	none
S=C(NCc1ccco1)Nc1ccc(Cl)c(Cl)c1	mIAP activ 2.3
Cc1ccc(NC(=O)N/C=C/c2ccccc2)cc1	mIAP activ 2.2
CCOc1ccc(OCC)c(NC(=O)Nc2ccc3c(c2)N(C)C(=O)CS3)c1	mIAP activ 2.4
CCOC(=O)CN1NC2(CCCCC2)NC1=S	mIAP block 51
COc1ccc(C=NNc2ccc([N+](=O)[O-])cc2S(=O)(=O)Nc2ccccc2C(=O)O)cc1OC	mIAP block 42 (no result: bIAP inh, bIAP activator)
C=CCC(CC=C)(NC(=O)c1ccccc1C)c1ccccc1	none
CSCc1nc2sc(C(=O)Nc3nc(C)cs3)c(C)c2c(=O)[nH]1	mIAP block 42
Cc1c(C)n(Cc2ccccc2)c2ccc(C(=O)OCCCN(C)C)cc12	bIAP activator 2.2
Cc1ccc(NC(=O)Cn2nnc(C(=O)NCc3cccs3)c2N)cc1F	none (no result: bIAP inh, bIAP activator)
COc1cccc(C(C)NC(=S)NCc2ccc(Cl)cc2)c1 (stereo not drawn)	mIAP activ 2.5
COc1ccccc1CNC(=O)CSCc1cnn(-c2ccccc2)c1-n1cccc1	bIAP activator 3.6
CCCn1c(C(O)c2ccc(C)cc2)nc2ccccc21 (stereo not drawn)	none (no result: bIAP inh, bIAP activator)
CCCCOC(=O)c1ccc(NC(=O)Nc2ccc(OC)c(OC)c2)cc1	mIAP activ 2.15
COc1ccc(CCNC(=O)c2cc(-c3ccccc3)c(N3CCOCC3)s2)c(OC)c1OC	none (no result: bIAP inh, bIAP activator)
CCN(CC)S(=O)(=O)c1cccc(C(=O)NC2CCCCC2)c1	none
COc1ccc(S(=O)(=O)Nc2cc(Sc3ncn[nH]3)c(O)cc2C)cc1	none (no result: bIAP inh, bIAP activator)
CCOC(=O)c1cccc(NC(=O)Nc2ccc(OCC)cc2)c1	mIAP activ 2.91
Cc1cccc(N=C2NC(=O)/C(=C/C=C/c3ccco3)S2)c1	none (no result: mIAP activ, hIAP act, mIAP block, hIAP block)
Cc1cccc(NC(=S)NCC(C)CSc2ccc(Cl)cc2)c1 (stereo not drawn)	mIAP activ 3.2
CC(Cc1cccs1)NC(=S)Nc1ccc(Cl)c(Cl)c1 (stereo not drawn)	mIAP activ 2
C[C@H](CO)N1C[C@H](C)[C@@H](CN(C)S(=O)(=O)c2ccccc2)Oc2ccc(NC(=O)Cc3ccccc3)cc2C1=O	none (no result: bIAP inh, bIAP activator)
Cc1ccc2nc(NCc3ccccc3)[nH]c2c1	bIAP activator 2.8 (no result: mIAP activ, hIAP act, mIAP block, hIAP block)
CC(C(=O)NCc1ccco1)n1ccc2cc(S(=O)(=O)N3CCCC3)ccc21 (stereo not drawn)	none (no result: bIAP inh, bIAP activator)
Fc1ccc(CNC(=S)Nc2cccc(Cl)c2)cc1	mIAP activ 2.38
C/C(CC(=O)NC(C)C)=N\NC(=O)COc1cc(C)c(Br)cc1Br	bIAP activator 2.6
CC(Cc1cccs1)NC(=O)Nc1ccc(F)cc1 (stereo not drawn)	none
COc1cc(CNCc2ccccn2)ccc1OCc1ccc(Cl)cc1Cl	bIAP activator 2.7

Screening results as filed in PubChem.
